The subject of test [1] is U2OS. In words: Reduction of homologous recombination in human DR-U2OS-GFP cells expressing I-SceI nuclease at 0.1 uM after 56 hrs […] relative to control. Format: functional.
In test [2] the target is Cyclin-dependent kinase 2/cyclin E1 (Homo sapiens, UniProt P24941). Nature of the test: Inhibition of human recombinant CDK2/cyclin E. Format: protein-complex assay.
For test [3], the target named is Cyclin-dependent kinase 5/CDK5 activator 1 (Homo sapiens, UniProt Q00535). In words: Inhibition of human recombinant CDK5/p35. It counts as protein-complex assay.
The target in another test is CDK9/cyclin T1 (Homo sapiens, UniProt P50750). Nature of the test: Inhibition of human recombinant CDK9/cyclin T1. It counts as protein-complex assay.
For test [4], the target named is Cyclin-dependent kinase 7/ cyclin H (Homo sapiens, UniProt P50613). In words: Inhibition of human recombinant CDK7/cyclin H/MAT1. Format: protein-complex assay.
Test [5] has as its target Dual specificity mitogen-activated protein kinase kinase 1 (Homo sapiens) (UniProt Q02750). In words: Inhibition of human recombinant MEK1 at 10 uM.
In test [6] the target is Casein kinase II (Homo sapiens) (UniProt P67870+P68400+P19784). Nature of the test: Inhibition of human recombinant CK2 at 10 uM. It counts as protein-complex assay.
Test [7] addresses Ribosomal protein S6 kinase alpha-5 (Homo sapiens) (UniProt O75582). In words: Inhibition of human recombinant MSK1 at 10 uM.
Test [8] has as its system MCF7. In words: Cell cycle arrest in human MCF7 cells assessed as accumulation at G2/M phase after 24 hrs using propidium iodide and BrdU staining by flow cytometry. It counts as functional, cell-based. Summed up: (§1)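 Subconfluent MCF-7 cells were treated for 24 h at a range of concentrations. They were pulse-labelled with 10 μM BrdU for 30 min at 37 °C, then trypsinized and fixed in ice-cold 70% ethanol. DNA was denatured in 2 M HCl and neutralized with borate. Cells were stained with fluorescein anti-BrdU and with propidium iodide plus RNase A, then analysed by flow cytometry at 488 nm.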
A general note: Dividing cells build labelled thymidine or BrdU into new DNA.

The subject of test [9] is MCF7. In words: Cell cycle arrest in human MCF7 cells assessed as decrease in S phase cell population after 24 hrs using propidium iodide and BrdU staining by flow cytometry. Format: functional, cell-based. In outline: as §1
The target of test [10] is T1, Retinoblastoma-associated protein (Homo sapiens) (UniProt P06400).
T1 sequence (whole entry): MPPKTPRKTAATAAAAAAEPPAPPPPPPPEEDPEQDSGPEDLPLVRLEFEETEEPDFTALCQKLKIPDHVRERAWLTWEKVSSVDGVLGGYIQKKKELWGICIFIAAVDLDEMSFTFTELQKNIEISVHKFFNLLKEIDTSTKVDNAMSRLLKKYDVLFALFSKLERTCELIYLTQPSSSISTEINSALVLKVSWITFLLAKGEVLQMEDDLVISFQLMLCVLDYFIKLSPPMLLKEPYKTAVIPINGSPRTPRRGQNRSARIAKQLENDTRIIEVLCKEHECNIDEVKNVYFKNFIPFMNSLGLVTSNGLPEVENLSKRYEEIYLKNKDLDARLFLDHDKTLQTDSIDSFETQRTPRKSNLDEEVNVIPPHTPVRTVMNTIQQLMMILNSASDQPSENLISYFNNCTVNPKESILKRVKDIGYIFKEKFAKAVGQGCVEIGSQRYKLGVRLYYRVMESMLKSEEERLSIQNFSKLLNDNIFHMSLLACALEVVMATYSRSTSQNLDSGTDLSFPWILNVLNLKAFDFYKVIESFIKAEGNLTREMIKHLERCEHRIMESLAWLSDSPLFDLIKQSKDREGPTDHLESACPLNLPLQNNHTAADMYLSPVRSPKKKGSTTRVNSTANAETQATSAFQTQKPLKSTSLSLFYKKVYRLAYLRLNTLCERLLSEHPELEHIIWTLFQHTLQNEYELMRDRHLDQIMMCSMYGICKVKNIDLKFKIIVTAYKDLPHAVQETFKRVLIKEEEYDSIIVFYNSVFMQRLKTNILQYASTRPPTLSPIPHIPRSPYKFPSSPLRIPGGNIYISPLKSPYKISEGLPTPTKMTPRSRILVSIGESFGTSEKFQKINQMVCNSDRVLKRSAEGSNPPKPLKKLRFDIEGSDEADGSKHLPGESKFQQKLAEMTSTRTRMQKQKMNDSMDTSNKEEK
Nature of the test: Inhibition of retinoblastoma protein in human HT-29 cells assessed as reduction of cyclin A level at 2.5 to 40 uM after 24 hrs by immunoblotting. Format: cell-based. For orientation: A western blot detects proteins with antibodies after separation by electrophoresis.

In test [11] the test system is MCF7. Nature of the test: Cell cycle arrest in human MCF7 cells assessed as accumulation at sub-G1 phase after 24 hrs using propidium iodide and BrdU staining by flow cytometry. It counts as functional, cell-based. In outline:
as §1

In test [12] the test system is RPMI-8226. In words: Cell cycle arrest in human RPMI8226 cells assessed as decrease in S phase cell population after 24 hrs using propidium iodide and BrdU staining by flow cytometry. Format: functional, cell-based. Summed up:
(§2)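 Asynchronously growing RPMI-8226 multiple myeloma cells were exposed for 24 h. Cells were double-stained with propidium iodide and BrdU and analysed by flow cytometry for G1, S, G2/M and BrdU-positive fractions. The subG1 population was taken as indicative of apoptosis.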

Test [13] deals with Glycogen synthase kinase-3 alpha (Homo sapiens) (UniProt P49840). In words: Inhibition of human recombinant GSK3A at 10 uM.
In test [14] the target is Casein kinase I isoform alpha (Homo sapiens) (UniProt P48729). Nature of the test: Inhibition of human recombinant CK1 at 10 uM.
Test [15] has as its system RPMI-8226. In words: Cell cycle arrest in human RPMI8226 cells assessed as accumulation at sub-G1 phase after 24 hrs using propidium iodide and BrdU staining by flow cytometry. Format: functional, cell-based. Summed up: as §2
Test [16] addresses Cellular tumor antigen p53 (Homo sapiens) (UniProt P04637). Nature of the test: Induction of p53-dependent transcriptional activity in human MCF7 cells assessed as increase of p21 WAF1 level at 20 uM after 24 hrs by immunofluorescence assay. Format: cell-based.
For test [17], the target named is T1, Retinoblastoma-associated protein (Homo sapiens). Nature of the test: Inhibition of retinoblastoma protein in human HT-29 cells assessed as reduction of CDK4 level at 2.5 to 40 uM after 24 hrs by immunoblotting. It counts as cell-based.
Test [18] deals with MCF7. Nature of the test: Cell cycle arrest in human MCF7 cells assessed as reduction of actively replicating DNA level at 80 uM after 24 hrs using propidium iodide and BrdU staining by flow cytometry. It counts as functional, cell-based. Summed up:
as §1

Test [19] concerns RPMI-8226. In words: Cell cycle arrest in human RPMI8226 cells assessed as accumulation at G2/M phase after 24 hrs using propidium iodide and BrdU staining by flow cytometry. Format: functional, cell-based. In outline:
as §2

Test [20] has as its system U2OS. The settings on record: Homo sapiens, 10 uM.
For test [21], the target named is MAP kinase-activated protein kinase 5 (Homo sapiens) (UniProt Q8IW41). Nature of the test: Inhibition of human recombinant PRAK at 10 uM.
Test [22] has as its target CDK9/cyclin T1 (Homo sapiens) (UniProt O60563+P50750). Nature of the test: Inhibition of human recombinant CDK9/cyclin T1 at 10 uM. Format: protein-complex assay.
Test [23] addresses Cyclin-dependent kinase 7/ cyclin H (Homo sapiens) (UniProt P51946+P50613). In words: Inhibition of human recombinant CDK7/cyclin H/MAT1 at 10 uM. It counts as protein-complex assay.
Test [24] has as its system RPMI-8226. Nature of the test: Cell cycle arrest in human RPMI8226 cells assessed as reduction of actively replicating DNA level at 80 uM after 24 hrs using propidium iodide and BrdU staining by flow cytometry. It counts as functional, cell-based. In outline:
as §2

The target of test [25] is Glycogen synthase kinase-3 beta (Homo sapiens) (UniProt P49841). In words: Inhibition of human recombinant GSK3B at 10 uM.

The source made the active and inactive calls. The rule behind the calls is not given here.

Cyclin-dependent kinase 7/ cyclin H, sequence (P51946 whole entry): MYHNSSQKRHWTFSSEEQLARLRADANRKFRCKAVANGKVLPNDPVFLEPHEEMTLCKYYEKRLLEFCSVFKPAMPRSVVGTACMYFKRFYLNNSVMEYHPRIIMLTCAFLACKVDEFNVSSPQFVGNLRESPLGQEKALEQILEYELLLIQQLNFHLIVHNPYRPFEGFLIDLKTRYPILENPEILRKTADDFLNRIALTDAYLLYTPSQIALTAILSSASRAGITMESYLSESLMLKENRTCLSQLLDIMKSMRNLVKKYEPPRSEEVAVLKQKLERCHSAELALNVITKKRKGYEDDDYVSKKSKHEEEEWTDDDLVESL
Cyclin-dependent kinase 7/ cyclin H, sequence (P50613 whole entry): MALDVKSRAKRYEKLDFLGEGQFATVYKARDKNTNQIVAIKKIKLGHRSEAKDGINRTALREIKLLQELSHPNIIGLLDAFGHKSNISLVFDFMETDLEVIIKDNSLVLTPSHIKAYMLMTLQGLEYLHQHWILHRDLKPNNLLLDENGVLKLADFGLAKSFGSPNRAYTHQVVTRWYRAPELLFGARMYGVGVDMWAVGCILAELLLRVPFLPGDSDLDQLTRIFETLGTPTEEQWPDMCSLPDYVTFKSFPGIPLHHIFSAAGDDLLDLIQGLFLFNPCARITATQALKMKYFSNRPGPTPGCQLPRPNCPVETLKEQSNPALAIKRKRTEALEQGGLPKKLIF
MAP kinase-activated protein kinase 5 (Homo sapiens), sequence (Q8IW41 whole entry): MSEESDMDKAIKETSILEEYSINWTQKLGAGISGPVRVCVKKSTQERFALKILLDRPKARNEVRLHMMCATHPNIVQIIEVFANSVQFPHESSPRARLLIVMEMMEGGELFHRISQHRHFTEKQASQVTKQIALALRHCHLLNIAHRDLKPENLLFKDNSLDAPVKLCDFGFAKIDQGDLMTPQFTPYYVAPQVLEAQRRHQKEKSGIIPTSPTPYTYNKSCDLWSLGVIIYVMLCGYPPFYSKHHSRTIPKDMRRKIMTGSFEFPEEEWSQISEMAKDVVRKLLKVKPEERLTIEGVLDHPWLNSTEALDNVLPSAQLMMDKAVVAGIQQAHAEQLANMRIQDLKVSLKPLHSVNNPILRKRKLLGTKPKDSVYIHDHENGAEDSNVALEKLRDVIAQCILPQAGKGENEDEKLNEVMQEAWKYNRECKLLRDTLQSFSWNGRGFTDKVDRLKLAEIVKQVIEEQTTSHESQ
Glycogen synthase kinase-3 beta (Homo sapiens), sequence (P49841 whole entry, looked up): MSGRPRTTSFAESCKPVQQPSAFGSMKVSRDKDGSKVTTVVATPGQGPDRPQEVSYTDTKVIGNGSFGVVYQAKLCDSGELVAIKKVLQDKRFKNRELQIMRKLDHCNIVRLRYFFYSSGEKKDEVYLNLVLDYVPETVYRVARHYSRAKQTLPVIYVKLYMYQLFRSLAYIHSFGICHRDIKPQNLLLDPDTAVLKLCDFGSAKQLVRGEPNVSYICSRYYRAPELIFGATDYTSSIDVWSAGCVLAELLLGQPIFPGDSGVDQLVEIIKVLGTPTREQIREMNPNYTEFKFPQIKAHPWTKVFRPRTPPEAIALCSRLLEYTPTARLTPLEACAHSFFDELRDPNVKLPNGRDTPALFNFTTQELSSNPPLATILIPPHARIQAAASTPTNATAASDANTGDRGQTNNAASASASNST
Dual specificity mitogen-activated protein kinase kinase 1 (Homo sapiens), sequence (Q02750 whole entry): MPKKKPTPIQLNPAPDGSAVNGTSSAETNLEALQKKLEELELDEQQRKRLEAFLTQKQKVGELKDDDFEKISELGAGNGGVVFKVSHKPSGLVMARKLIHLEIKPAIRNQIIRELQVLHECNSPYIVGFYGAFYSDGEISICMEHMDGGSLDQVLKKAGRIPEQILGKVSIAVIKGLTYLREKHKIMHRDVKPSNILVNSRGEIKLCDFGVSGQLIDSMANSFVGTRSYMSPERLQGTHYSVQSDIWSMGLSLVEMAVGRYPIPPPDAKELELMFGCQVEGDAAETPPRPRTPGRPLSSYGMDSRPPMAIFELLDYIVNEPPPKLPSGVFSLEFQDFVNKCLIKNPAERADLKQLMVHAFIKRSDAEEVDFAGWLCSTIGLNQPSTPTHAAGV
Glycogen synthase kinase-3 alpha (Homo sapiens), sequence (P49840 2-483 limits assumed): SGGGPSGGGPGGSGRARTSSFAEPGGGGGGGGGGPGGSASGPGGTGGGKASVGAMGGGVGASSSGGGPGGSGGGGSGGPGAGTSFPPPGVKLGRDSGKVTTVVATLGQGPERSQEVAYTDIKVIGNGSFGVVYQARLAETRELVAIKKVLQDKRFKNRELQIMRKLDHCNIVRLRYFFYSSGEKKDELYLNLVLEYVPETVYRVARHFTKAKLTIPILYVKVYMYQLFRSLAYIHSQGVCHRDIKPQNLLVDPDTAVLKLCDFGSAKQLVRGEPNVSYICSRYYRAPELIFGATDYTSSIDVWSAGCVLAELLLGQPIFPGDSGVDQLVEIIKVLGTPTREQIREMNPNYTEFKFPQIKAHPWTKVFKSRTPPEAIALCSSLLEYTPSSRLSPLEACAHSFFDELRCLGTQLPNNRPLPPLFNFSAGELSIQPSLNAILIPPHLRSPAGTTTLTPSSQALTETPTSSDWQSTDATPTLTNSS
Cyclin-dependent kinase 5/CDK5 activator 1, sequence (Q00535 whole entry): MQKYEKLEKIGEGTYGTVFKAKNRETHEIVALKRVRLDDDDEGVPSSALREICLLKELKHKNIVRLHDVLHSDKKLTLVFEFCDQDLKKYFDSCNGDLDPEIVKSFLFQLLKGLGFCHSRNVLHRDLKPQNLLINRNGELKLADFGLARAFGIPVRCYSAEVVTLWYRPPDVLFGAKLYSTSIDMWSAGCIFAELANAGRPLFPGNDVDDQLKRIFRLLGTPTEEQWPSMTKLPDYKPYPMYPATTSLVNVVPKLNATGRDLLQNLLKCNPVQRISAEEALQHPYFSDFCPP
Cyclin-dependent kinase 5/CDK5 activator 1, sequence (Q15078 whole entry, further chain): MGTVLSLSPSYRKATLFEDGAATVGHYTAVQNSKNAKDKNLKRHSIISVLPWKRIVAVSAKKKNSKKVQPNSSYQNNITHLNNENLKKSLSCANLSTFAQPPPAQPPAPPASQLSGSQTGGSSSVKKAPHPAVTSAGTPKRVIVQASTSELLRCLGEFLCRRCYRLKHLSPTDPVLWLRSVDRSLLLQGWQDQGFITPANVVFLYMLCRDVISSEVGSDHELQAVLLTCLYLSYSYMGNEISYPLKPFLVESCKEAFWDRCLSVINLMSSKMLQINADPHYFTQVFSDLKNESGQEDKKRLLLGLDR
Ribosomal protein S6 kinase alpha-5 (Homo sapiens), sequence (O75582 whole entry, looked up): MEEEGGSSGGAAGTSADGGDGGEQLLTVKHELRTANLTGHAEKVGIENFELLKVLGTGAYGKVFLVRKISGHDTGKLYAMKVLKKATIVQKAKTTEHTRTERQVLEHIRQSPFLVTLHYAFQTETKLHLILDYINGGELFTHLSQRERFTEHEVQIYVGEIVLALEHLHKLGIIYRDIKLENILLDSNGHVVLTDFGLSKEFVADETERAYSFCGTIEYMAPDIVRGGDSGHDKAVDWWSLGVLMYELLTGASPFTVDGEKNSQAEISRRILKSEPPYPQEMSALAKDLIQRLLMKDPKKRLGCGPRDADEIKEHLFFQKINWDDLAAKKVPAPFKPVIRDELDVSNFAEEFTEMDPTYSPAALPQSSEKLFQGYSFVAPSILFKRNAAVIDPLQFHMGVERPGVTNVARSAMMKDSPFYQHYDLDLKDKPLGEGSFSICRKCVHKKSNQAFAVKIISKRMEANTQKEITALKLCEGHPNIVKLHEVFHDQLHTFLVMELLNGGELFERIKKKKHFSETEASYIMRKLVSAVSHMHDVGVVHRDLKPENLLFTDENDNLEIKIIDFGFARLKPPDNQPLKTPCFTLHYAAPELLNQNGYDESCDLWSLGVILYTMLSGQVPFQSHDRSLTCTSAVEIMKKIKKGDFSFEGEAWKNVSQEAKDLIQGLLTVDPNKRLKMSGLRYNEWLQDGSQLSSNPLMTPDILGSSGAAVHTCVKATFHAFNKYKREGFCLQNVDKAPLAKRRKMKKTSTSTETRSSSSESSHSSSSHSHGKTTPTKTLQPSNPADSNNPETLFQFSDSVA
Casein kinase I isoform alpha (Homo sapiens), sequence (P48729 2-337 limits assumed): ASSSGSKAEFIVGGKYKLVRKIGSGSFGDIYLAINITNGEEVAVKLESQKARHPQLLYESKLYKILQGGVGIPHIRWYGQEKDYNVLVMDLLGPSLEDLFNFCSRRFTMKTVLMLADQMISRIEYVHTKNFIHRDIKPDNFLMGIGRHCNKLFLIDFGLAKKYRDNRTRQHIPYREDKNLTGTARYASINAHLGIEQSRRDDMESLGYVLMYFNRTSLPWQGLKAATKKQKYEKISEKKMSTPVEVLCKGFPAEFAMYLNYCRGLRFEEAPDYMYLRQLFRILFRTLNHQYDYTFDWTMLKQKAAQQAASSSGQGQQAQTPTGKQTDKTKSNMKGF
Cellular tumor antigen p53 (Homo sapiens), sequence (P04637 whole entry, looked up): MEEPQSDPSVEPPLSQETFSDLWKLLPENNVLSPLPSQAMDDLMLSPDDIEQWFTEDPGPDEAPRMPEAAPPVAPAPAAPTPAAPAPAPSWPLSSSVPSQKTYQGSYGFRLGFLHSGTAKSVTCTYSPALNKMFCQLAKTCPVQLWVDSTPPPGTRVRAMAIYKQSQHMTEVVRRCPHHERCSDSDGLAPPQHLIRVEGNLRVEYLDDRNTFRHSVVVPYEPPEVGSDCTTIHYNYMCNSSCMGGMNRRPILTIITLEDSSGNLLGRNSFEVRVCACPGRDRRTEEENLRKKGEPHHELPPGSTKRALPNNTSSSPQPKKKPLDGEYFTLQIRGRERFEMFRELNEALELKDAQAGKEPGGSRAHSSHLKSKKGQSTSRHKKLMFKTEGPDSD

The inhibition is the change of the read-out against control, counted positive when it falls. Consider `CN1CC[C@H](c2c(O)cc(O)c3c(=O)cc(-c4ccccc4Cl)oc23)[C@H](O)C1` [ALVOCIDIB], for which the inhibition at 0.1 µM with U2OS [1] came out at 62%.
One may read the IC50 as the concentration at which inhibition is half-maximal. On to `CC[C@H](CO)Nc1nc(NCc2ccccc2)c2n[nH]c(C(C)C)c2n1`, for which the IC50 in test [2] amounted to 0.04 µM; in [3], 0.2 µM; at CDK9/cyclin T1, 1 µM; in [4], 0.16 µM.
For `CC[C@H](CO)Nc1nc(NCc2ccccc2)c2ncn(C(C)C)c2n1`, the inhibition was 38% in test [5]; 10% in test [6]; 29% in test [7]; 13% in test [13]; 1% in [14]; 28% in test [21]. Further, the values for the inhibition in test [22], in [23] and in [25] were 87%, 87% and 25%, respectively. The outcome (with MCF7 [8]; in the test with MCF7 [9]; in the test with MCF7 [11]; with RPMI-8226 [12]; in the test on RPMI-8226 [15]; in [16]) was Active. The result in the test with MCF7 [18], in the test with RPMI-8226 [19] and in the test on RPMI-8226 [24] was Active. In [10], the inhibition result is “Active”. Also, the inhibition entry (in [17]; with U2OS [20]) was “inactive” in each case.

These data come from ChEMBL document CHEMBL1765057, “Pyrazolo[4,3-d]pyrimidine bioisostere of roscovitine: evaluation of a novel selective inhibitor of cyclin-dependent kinases with antiproliferative activity” (J Med Chem, 2011).
